Measured values published in publication PMC3174326 (Journal of medicinal chemistry, 2011).
Where a SMILES comes first, the peptide text is derived from it. The star is where a group is joined. X1 = O=C(NCCCN*)c1ccc(-c2n[nH]c3ccccc23)cc1

Legend:
JNK1 = JNK1 (Homo sapiens, UniProt P45983); format: biochemical; settings: for IC50: read-out: Kinase Inhibition IC50, JNK1 phosphorylation of ATF2, TR-FRET
NONcNZO10/LtJ mice = experiment: Glucose tolerance test in type 2 diabetes mouse model; format: in vivo; settings: 25 mg/kg i.p. daily, 26-week-old NONcNZO10/LtJ mice, 2 g/kg D-glucose i.p.
Outline: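 Male 26-week-old NONcNZO10/LtJ mice, glucose intolerant, received test compound daily by i.p. injection alongside vehicle-treated controls. After a 16 h fast, mice were given D-glucose i.p. Blood was sampled at set time points and glucose read with a hand-held meter. Treated and vehicle groups were compared by two-way ANOVA using all measurements.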

GST-JNK1 = GST-JNK1 (UniProt P45983 1-427); experiment: DELFIA
Sequence of GST-JNK1 (P45983 whole entry): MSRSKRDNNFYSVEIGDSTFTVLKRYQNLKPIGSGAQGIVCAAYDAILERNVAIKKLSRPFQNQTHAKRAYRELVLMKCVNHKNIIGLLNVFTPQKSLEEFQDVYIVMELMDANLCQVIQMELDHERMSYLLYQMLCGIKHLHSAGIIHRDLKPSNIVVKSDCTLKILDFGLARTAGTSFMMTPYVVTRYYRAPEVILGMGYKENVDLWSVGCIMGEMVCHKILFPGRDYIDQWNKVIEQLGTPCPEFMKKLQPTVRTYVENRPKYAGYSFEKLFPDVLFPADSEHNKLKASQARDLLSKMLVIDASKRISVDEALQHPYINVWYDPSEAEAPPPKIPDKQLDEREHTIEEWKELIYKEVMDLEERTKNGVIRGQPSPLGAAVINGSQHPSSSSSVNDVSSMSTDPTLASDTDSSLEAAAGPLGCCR

Sequence of JNK1 (P45983 whole entry): as above

**Q.** For CC(C)CC(NC(=O)C(CC(N)=O)NC(=O)C(CC(C)C)NC(=O)C(NC(=O)C(NC(=O)C1CCCN1C(=O)C(N)CCCNC(=N)N)C(C)O)C(C)O)C(=O)NCC(=O)NCC(=O)NCCCNC(=O)c1ccc(-c2n[nH]c3ccccc23)cc1 (centres unmarked) [compound 9] (H-RPTTLNLGG-X1; configuration not given here), which “improvement of kinase inhibition properties compared with 20” value (JNK1; 9 versus 20, Figure 1e) is on record?
**A.** over 100 fold

**Q.** What about the IC50 (JNK1) of the same molecule?
**A.** 0.0007 µM

**Q.** Which “glucose tolerance / restoring normoglycemia” value (NONcNZO10/LtJ mice) does the source give for “Ac-tdqsrpvqpflnlttprrprpprrrqrrkkrg-OH (Ac-TDQSRPVQPFLNLTTPRRPRPPRRRQRRKKRG-OH; also: lowercase letters in name, meaning not given here) [compound 11]” here?
**A.** observed shortcoming

**Q.** What about the IC50 (JNK1) of the same molecule?
**A.** > 50 µM

B1: 10 (Ac-RPTTLNL-OH) (peptide)
peptide: Ac-RPTTLNL-OH
**Q.** Which IC50 (GST-JNK1) does the source give for B1 here?
**A.** 4.5 µM
